An excerpt weighted towards active compounds, which were near 1.2% of everything screened.
TRPML3 agonist: activates the human TRPML3 channel. hit rate 0.29% among 220,000. activation, % at 3 µM. Q8TDD5. HEK293 TRPML3-YFP, Fluo-8 calcium fluorescence; 100% = the carbachol control signal;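 active = activation above its plate's cutoff, the mean activation of the plate's test wells plus 3 SD, cut at about 12% in these data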;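 note: 0% = DMSO only wells and 100% = carbachol wells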
Target sequence (Q8TDD5 whole entry, looked up): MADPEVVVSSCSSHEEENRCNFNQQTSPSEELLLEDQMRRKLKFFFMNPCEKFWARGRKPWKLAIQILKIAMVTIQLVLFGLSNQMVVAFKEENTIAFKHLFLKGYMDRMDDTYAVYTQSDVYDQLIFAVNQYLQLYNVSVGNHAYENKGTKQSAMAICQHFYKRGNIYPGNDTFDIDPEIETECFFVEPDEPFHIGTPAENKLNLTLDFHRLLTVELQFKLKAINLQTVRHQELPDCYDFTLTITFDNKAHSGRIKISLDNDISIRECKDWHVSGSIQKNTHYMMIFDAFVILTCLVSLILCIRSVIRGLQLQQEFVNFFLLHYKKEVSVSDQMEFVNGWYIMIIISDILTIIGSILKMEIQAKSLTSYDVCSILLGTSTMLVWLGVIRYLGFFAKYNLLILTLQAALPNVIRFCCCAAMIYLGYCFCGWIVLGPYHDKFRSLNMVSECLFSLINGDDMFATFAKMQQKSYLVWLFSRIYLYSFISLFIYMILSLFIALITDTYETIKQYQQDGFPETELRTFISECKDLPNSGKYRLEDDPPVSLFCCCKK
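Test system: HEK293 cells stably carrying human TRPML3-YFP; Doses: single dose, 3 µM final nominal compound, 0.3% DMSO final; Schedule: dye loading 1 h 37 °C then 30 min ambient, 125 s read; Technique: Fluo-8 calcium fluorescence; Benchmarks: high control carbachol 87 µM, low control DMSO.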
CRFR2-BP ag: CRF-BP/CRF-R2 complex agonism; activation, % at 13.2 µM; hit rate 0.46% among 350,000; HEK293 CRF-R2/CRF-BP, calcium dye fluorescence (FLIPR); percent of saturating CRF peptide response;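 active = activation of at least 50%, plus an integration ratio under a set limit after plate pattern correction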;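 note: plate controls were neutral control wells without compound for no effect and CRF at EC100 for full effect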
zfTRPN1 agonist: zebrafish TRPN1 (NompC) channel agonism; AID 1424; activation, % at 3 µM; hit rate 0.18% among 220,000; HEK293 zebrafish TRPN1-YFP, Fluo-8 calcium fluorescence; 100% = response to 87 µM carbachol;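 active = activation above its plate's cutoff, the mean activation of test wells on that plate plus 3 SD, cut at about 19% in these data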;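 note: 0% = DMSO alone and 100% = 87 µM carbachol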
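Material – zebrafish TRPN1-YFP in HEK293 cells · Doses – 3 µM single point · Schedule – dye 1 h 37 °C plus 30 min RT · Signal – Fluo-8 calcium fluorescence, excitation 470-495 nm, emission 515-575 nm · Read-out – % activation versus carbachol response · Control set – carbachol high, DMSO low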
CRFR2-BP antag: blocks CRF-induced signaling of the CRF-BP/CRF-R2 complex; HEK293 CRF-R2/CRF-BP, CRF-induced calcium fluorescence; inhibition, % at 11.8 µM; hit rate 0.59% among 350,000; AID 588475;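 active = inhibition of the ligand-induced calcium signal above about 50% at the single tested concentration, limit read from the data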
An asterisk follows results filed as active; . = no result given.

SMILES	TRPML3 agonist	CRFR2-BP ag	zfTRPN1 agonist	CRFR2-BP antag
CCOC(=O)C1CCCN(c2ncnc3c2cnn3-c2ccc(Cl)cc2)C1 (stereo not given)	0	101*	1	-7
O=[N+]([O-])c1ccc(-c2cn3nc(-c4ccccc4)c(-c4ccccc4)nc3n2)cc1	1	66*	2	-48
Cc1c(C(=O)OC/C(O)=C(\C#N)c2nc3ccccc3[nH]2)oc2ccc(Br)cc12	1	1	2	5
CC[C@]12c3[nH]c4ccc(OC)cc4c3CCN1C(=O)C(CC(=O)NCCCOC)C[C@@H]2C(=O)N1CCN(C(=O)c2ccco2)CC1 (stereo not given in full)	.	0	.	53*
CCN(CC)c1ccc2cc(C=O)c(=O)oc2c1	19*	309	39*	-230
COc1ccc(-c2ccc(/C=N/NC(=O)Cc3nnc(N)s3)o2)cc1Cl	-1	-5	2	55*
CN1C(c2ccc(F)cc2)=CS/C1=C(/C#N)c1nnc(N2CCOCC2)n1-c1ccccc1	1	-2	0	95*
Cc1ccc(OCC(=O)NNC(=S)NC(=O)c2ccc(Br)o2)c(C)c1	.	51*	.	-15
COC(=O)CNC(=O)COC(=O)C(Cc1ccccc1)NC(=O)c1ccco1 (stereo not given)	0	55*	-1	3
C[C@H]1CN([C@@H](C)CO)C(=O)c2cccc(NC(=O)c3ccc(-c4nccs4)cc3)c2O[C@@H]1CN(C)C(=O)Nc1cccc2ccccc12	.	0	.	-7
COCCn1cnc2c(c1=O)c1nc3ccccc3nc1n2/N=C/c1cccc(OC)c1	-1	-1	0	57*
CC[n+]1c(/C=C/N(C)c2ccccc2)oc2ccc(Cl)cc21	0	2	0	15
COC(=O)C1CC(Cl)CN1c1ncc(C(F)(F)F)cc1Cl (stereo not given)	0	-2	-1	52*
COc1ccc(C(=O)NC2CC(C)(C)Cc3c2cnn3-c2ccccc2)cc1OC (stereo not given)	.	1	.	-4
Cc1ccc2c(c1)C1C3CCC(C3)C1S(=O)N2 (stereo not given)	0	-2	-1	4
CCCn1cnc2cc(NCc3cccs3)ccc21	0	-3	2	2
Cc1nc(Sc2ccccc2)c(C#N)cc1-c1ccccc1	0	6	0	53*
CN(C)c1ccc(C=C2C(=O)OC(C)(C(C)(C)C)OC2=O)cc1 (stereo not given)	0	4	0	48
Cc1ccc(SCc2noc(-c3c(C)noc3C)n2)cc1	-1	0	0	52*
COc1ccc(/C=c2\s/c(=C/C(=O)c3ccc(C)cc3)[nH]c2=O)c(OC)c1	2	123*	2	-192
COc1ccc(/C=C2\CCC(C3CCCC3)C2=O)c(OC)c1OC (stereo not given)	.	2	.	4
C=CCN1C(=O)/C(=C2/Sc3ccc(OC)cc3N2CC)SC1=S	.	68*	.	-39
CCOc1ccc(/C=C2\SC(=S)N(C(C(=O)O)c3ccccc3)C2=O)cc1OC (stereo not given)	1	-2	1	-12
CCN1C(=O)c2cccc3c(Cl)ccc(c23)C1=O	-1	-3	0	-10
CCc1ccc2[nH]c(=O)c(CN(CCN(C)C)C(=O)Nc3ccccc3OC)cc2c1	1	-2	1	-12
SMILES	TRPML3 agonist	CRFR2-BP ag	zfTRPN1 agonist	CRFR2-BP antag
COC(=O)C1=C(C)N(CCc2cc(OC)c(OC)c(OC)c2)C(=O)N[C@H]1c1ccc(Br)cc1	-1	.	-1	.
CCOC(=O)c1sc(-c2ccc(C(F)(F)F)cc2)nc1O	0	58*	0	54*
O=C(CCNC(=O)c1ccc([N+](=O)[O-])cc1)NNC(=O)c1ccncc1	.	0	.	-8
COc1ccc(-c2n[nH]c(=S)n2CC(C)C)cc1	1	-1	2	21
O=C(CSc1nnc2scc(-c3ccccc3)n12)N1CCN(Cc2ccccc2)CC1	1	-3	-1	7
Cn1c(=O)cc(OCCCC(=O)NCCN2CCN(c3ccccc3F)CC2)c2ccccc21	0	0	0	82*
CCOC(=O)N1CCN(Cc2nc3c(c(=O)n(C)c(=O)n3C)n2CCC(C)C)CC1	0	-5	1	129*
CCCNS(=O)(=O)c1ccc(Oc2ncc(C(F)(F)F)cc2Cl)cc1	2	81*	2	-77
O=C1C2=C(SCCS2)C(=O)N1CCCO	1	59*	0	34
Cc1cc(C(=O)COC(=O)c2ccc(O)cc2)c(C)n1CC1COc2ccccc2O1 (stereo not given)	0	4	0	-2
CCCCn1c(O)c(N=NC(=O)c2ccccc2NS(=O)(=O)c2cccs2)c2ccccc21	-1	2	-2	20
O=C(COC(=O)C1CC(=O)N(Cc2ccco2)C1)c1ccc(OC(=O)c2ccco2)cc1 (stereo not given)	0	3	1	82*
